Assay results reported in ChEMBL document CHEMBL1143003, “Novel tricyclic compounds having acetylene groups at C-8a and cyano enones in rings A and C: highly potent anti-inflammatory and cytoprotective agents” (J Med Chem, 2007).
Active and inactive are the calls of the source. The calls are words filed in the database; no cut-off is given here.

Key:
RAW = assay: Inhibition of interferon gamma-stimulated NO production in RAW 264.7 cells after 24 hrs; format: functional, cell-based, Mus musculus
[1] = molecular target: T1, Heme oxygenase 1 (Mus musculus) (UniProt P14901); assay: Induction of HO1 in CD1 mouse liver at 1 umol, po after 6 hrs; format: organism-based
T1 sequence (whole entry): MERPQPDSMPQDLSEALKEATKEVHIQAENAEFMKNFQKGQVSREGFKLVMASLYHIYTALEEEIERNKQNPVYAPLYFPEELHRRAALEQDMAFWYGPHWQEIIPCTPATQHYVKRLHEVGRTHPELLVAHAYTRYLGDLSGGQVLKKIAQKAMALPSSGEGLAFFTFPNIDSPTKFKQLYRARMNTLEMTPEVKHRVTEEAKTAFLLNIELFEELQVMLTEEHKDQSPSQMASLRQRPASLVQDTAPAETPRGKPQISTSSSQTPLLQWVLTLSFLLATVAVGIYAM
Procedure, shortened: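 Compound given orally at 1 μmol. Livers were collected 6 h later, and HO-1 protein was measured by Western blot.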

[2] = molecular target: T1, Heme oxygenase 1 (Mus musculus); assay: Induction of HO1 in CD1 mouse stomach at 1 umol, po after 6 hrs; format: organism-based
Procedure, shortened: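 Male CD-1 mice, three per group, were each gavaged with a single 1 μmol dose. HO-1 induction was then assessed in the stomach.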

CCC#C[C@]12C=C(C#N)C(=O)C=C1[C@@]1(C)C=C(C#N)C(=O)C(C)(C)[C@@H]1CC2 (racemic)
IC50 (RAW; Mus musculus, RAW, 24 h): 20 nM

CC1(C)C(=O)C(C#N)=C[C@]2(C)C3=CC(=O)C(C#N)=C[C@]3(C#C[Si](C)(C)C)CC[C@@H]12
IC50 (RAW; Mus musculus, RAW, 24 h): 3 nM

C#C[C@@]12C=C(C#N)C(=O)C=C1[C@]1(C)C=C(C#N)C(=O)C(C)(C)C1CC2 (some centres undefined)
IC50 (RAW; Mus musculus, RAW, 24 h): 1 nM

CC[C@]12C=C(C#N)C(=O)C=C1[C@@]1(C)C=C(C#N)C(=O)C(C)(C)[C@@H]1CC2 (racemic)
IC50 (RAW; Mus musculus, RAW, 24 h): 10 nM

CC1(C)CC[C@]2(C(=O)O)CC[C@]3(C)[C@H](C(=O)C=C4[C@@]5(C)C=C(C#N)C(=O)C(C)(C)[C@@H]5CC[C@]43C)[C@@H]2C1 [BARDOXOLONE]
IC50 (RAW; Mus musculus, RAW, 24 h): 20 nM | Activity [1]: Active | Activity [2]: Active

CC1(C)C(=O)C(C#N)=C[C@]2(C)C3=CC(=O)C(C#N)=C[C@]3(C#CC#N)CC[C@@H]12 (racemic)
IC50 (RAW; Mus musculus, RAW, 24 h): 4 nM

C#C[C@]12C=C(C#N)C(=O)C=C1[C@@]1(C)C=C(C#N)C(=O)C(C)(C)[C@@H]1CC2 (racemic) [listing 1 of 2 here]
Activity [1]: Active | Activity [2]: Active

C#C[C@]12C=C(C#N)C(=O)C=C1[C@@]1(C)C=C(C#N)C(=O)C(C)(C)[C@@H]1CC2
IC50 (RAW; raw): 3 nM

C#C[C@]12C=C(C#N)C(=O)C=C1[C@@]1(C)C=C(C#N)C(=O)C(C)(C)[C@@H]1CC2 (racemic) [listing 2 of 2 here]
IC50 (RAW; raw): 1 nM

C=C[C@]12C=C(C#N)C(=O)C=C1[C@@]1(C)C=C(C#N)C(=O)C(C)(C)[C@@H]1CC2 (racemic)
IC50 (RAW; Mus musculus, RAW, 24 h): 10 nM

CC#C[C@]12C=C(C#N)C(=O)C=C1[C@@]1(C)C=C(C#N)C(=O)C(C)(C)[C@@H]1CC2 (racemic)
IC50 (RAW; Mus musculus, RAW, 24 h): 5 nM

CC1(C)C(=O)C(C#N)=C[C@]2(C)C3=CC(=O)C(C#N)=C[C@]3(C)CC[C@@H]12
IC50 (RAW; Mus musculus, RAW, 24 h): 30 nM | Activity [1]: Active | Activity [2]: Active

C[C@@H]1C[C@H]2[C@@H]3CCC4=CC(=O)C=C[C@]4(C)[C@@]3(F)[C@@H](O)C[C@]2(C)[C@@]1(O)C(=O)CO [DEXAMETHASONE]
IC50 (RAW; Mus musculus, RAW, 24 h): 20 nM

CC1(C)C(=O)C(C#N)=C[C@@]2(C)C3=CC(=O)C(C#N)=C[C@@]3(C#C[Si](C)(C)C)CCC12 (some centres undefined)
IC50 (RAW; Mus musculus, RAW, 24 h): 2 nM

CC1(C)CC[C@]2(C(=O)n3ccnc3)CC[C@]3(C)[C@H](C(=O)C=C4[C@@]5(C)C=C(C#N)C(=O)C(C)(C)[C@@H]5CC[C@]43C)[C@@H]2C1
IC50 (RAW; Mus musculus, RAW, 24 h): 1 nM | Activity [1]: Active | Activity [2]: Active

CC1(C)C(=O)C(C#N)=C[C@]2(C)C3=CC(=O)C(C#N)=CC3(C#C[Si](C)(C)C)CC[C@@H]12 (mixture of isomers)
IC50 (RAW; Mus musculus, RAW, 24 h): 3 nM

CC1(C)CC[C@]2(C#N)CC[C@]3(C)C(C(=O)C=C4[C@@]5(C)C=C(C#N)C(=O)C(C)(C)[C@@H]5CC[C@]43C)C2C1 (some centres undefined) [CDDO-CN]
IC50 (RAW; Mus musculus, RAW, 24 h): 1 nM
